Test results reported in ChEMBL document CHEMBL1138004, “Small molecule antagonists of the CCR2b receptor. Part 2: Discovery process and initial structure-activity relationships of diamine derivatives” (Bioorg Med Chem Lett, 2004).

Each molecule was assayed against T1, C-C chemokine receptor type 2 (Homo sapiens, UniProt P41597). Conditions: 10 uM; call rule not given here.
Target sequence in this assay (P41597 whole entry, looked up): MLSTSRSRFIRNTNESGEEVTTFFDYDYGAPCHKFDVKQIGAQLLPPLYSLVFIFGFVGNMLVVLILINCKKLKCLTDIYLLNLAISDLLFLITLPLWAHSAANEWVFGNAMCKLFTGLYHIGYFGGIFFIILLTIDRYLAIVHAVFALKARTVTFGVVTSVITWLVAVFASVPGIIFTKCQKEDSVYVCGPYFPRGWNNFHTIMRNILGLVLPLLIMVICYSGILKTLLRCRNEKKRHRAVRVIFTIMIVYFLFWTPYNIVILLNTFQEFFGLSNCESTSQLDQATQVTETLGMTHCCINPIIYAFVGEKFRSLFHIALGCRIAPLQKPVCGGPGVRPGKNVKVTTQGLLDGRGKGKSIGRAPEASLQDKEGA

Row | SMILES | inhibition
1 | O=C(CNC(=O)c1cccc(C(F)(F)F)c1)N[C@@H]1CCN(Cc2ccc(Cl)cc2)C1 | 49%

These molecules were tested against T1, C-C chemokine receptor type 2 (assay: Concentration required to inhibit [125I]MCP-1 binding to Chemokine receptor 2B). Conditions: not given.
Outline: (§1)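 Radioligand binding with THP-1 cells as the receptor source and human 125I-MCP-1 as the tracer. Inhibition of tracer binding by test compounds was measured.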
Target sequence in this assay (P41597 whole entry): as the sequence (P41597 whole entry, looked up) above

Row | SMILES | IC50
2 | Cc1cccc(C(=O)NCC(=O)NCC2CCN(Cc3ccc(Cl)cc3)CC2)c1 | 5.5 µM
3 | O=C(CCNC(=O)c1ccccc1)NC1CCN(Cc2ccc(Cl)cc2)C1 (stereo not given) | 22 µM
4 | O=C(CNC(=O)c1ccccc1)NCC1CCN(Cc2ccc(Cl)cc2)CC1 | 11 µM
5 | O=C(CCCC(=O)c1ccccc1)NC1CCN(Cc2ccc(Cl)cc2)C1 (stereo not given) | 11 µM
6 | O=C(CNC(=O)c1ccccc1)NC1CCN(Cc2ccc(Cl)cc2)C1 (stereo not given) | 42 µM
7 | O=C(CNC(=O)c1cccc(C(F)(F)F)c1)NC1CCCN(Cc2ccc(Cl)cc2)C1 (stereo not given) | 0.66 µM
8 | O=C(CCNC(=O)c1ccccc1)NC1CCCN(Cc2ccc(Cl)cc2)C1 (stereo not given) | 74 µM
9 | Cc1cccc(C(=O)NCC(=O)NC2CCCN(Cc3ccc(Cl)cc3)C2)c1 (stereo not given) | 17 µM
10 | O=C(CNC(=O)c1cccc(C(F)(F)F)c1)N[C@@H]1CCN(Cc2ccc(Cl)cc2)C1 | 0.18 µM
11 | O=C(CNC(=O)c1cccc(C(F)(F)F)c1)NC[C@H]1CCCN1Cc1ccc(Cl)cc1 | 0.57 µM
12 | O=C(CNC(=O)c1cccc(C(F)(F)F)c1)N[C@H]1CCN(Cc2ccc(Cl)cc2)C1 | 1.2 µM
13 | O=C(CCNC(=O)c1ccccc1)NCC1CCN(Cc2ccc(Cl)cc2)CC1 | 64 µM
14 | O=C(CNC(=O)c1cccc(C(F)(F)F)c1)NC1CCN(Cc2ccc(Cl)cc2)C1 (stereo not given) | 0.37 µM
15 | O=C(CNC(=O)c1cccc(C(F)(F)F)c1)NCC1CCN(Cc2ccc(Cl)cc2)CC1 | 0.7 µM
16 | O=C(CCCC(=O)c1ccccc1)NCC1CCCN1Cc1ccc(Cl)cc1 (stereo not given) | 19 µM
17 | O=C(CCCC(=O)c1ccccc1)NCC1CCN(Cc2ccc(Cl)cc2)CC1 | 50 µM
18 | Cc1csc(C(=O)NNC(=O)CNC2CCN(CCC(c3ccccc3)c3ccccc3)C2)c1 (stereo not given) | 33 µM
19 | O=C(CCCC(=O)c1ccccc1)NC1CCCN(Cc2ccc(Cl)cc2)C1 (stereo not given) | 87 µM
20 | Cc1csc(C(=O)NNC(=O)CN2CCC(NCc3ccc(Cl)cc3)C2)c1 (stereo not given) | 7.8 µM
21 | Cc1csc(C(=O)NNC(=O)CN2CCCC2CNCCC(c2ccccc2)c2ccccc2)c1 (stereo not given) | 26 µM
22 | Cc1csc(C(=O)NNC(=O)CNC2CCN(Cc3ccc(Cl)cc3)C2)c1 (stereo not given) | 41 µM
23 | O=C(CNC(=O)c1ccccc1)NCC1CCCN1Cc1ccc(Cl)cc1 (stereo not given) | 66 µM
24 | O=C(CCNC(=O)c1ccccc1)NCC1CCCN1Cc1ccc(Cl)cc1 (stereo not given) | 40 µM
25 | O=C(CNC(=O)c1cccc(C(F)(F)F)c1)NCC1CCCN1Cc1ccc(Cl)cc1 (stereo not given) | 2.3 µM
26 | Cc1csc(C(=O)NNC(=O)CN2CCC(NCCC(c3ccccc3)c3ccccc3)C2)c1 (stereo not given) | 17 µM
27 | O=C(CNC(=O)c1cccc(C(F)(F)F)c1)NC[C@@H]1CCCN1Cc1ccc(Cl)cc1 | 3.1 µM
28 | Cc1cccc(C(=O)NCC(=O)NCC2CCCN2Cc2ccc(Cl)cc2)c1 (stereo not given) | 14 µM
29 | Cc1cccc(C(=O)NCC(=O)NC2CCN(Cc3ccc(Cl)cc3)C2)c1 (stereo not given) | 6.9 µM

The molecules below were run against T1, C-C chemokine receptor type 2 (assay: Inhibition of [125I]MCP-1 binding to Chemokine receptor 2B; not active). Conditions: not given.
Outline: as §1
Target sequence in this assay (P41597 whole entry): as the sequence (P41597 whole entry, looked up) above

Row | SMILES | IC50
30 | O=C(CNC(=O)c1ccccc1)NC1CCCN(Cc2ccc(Cl)cc2)C1 (stereo not given) | Not Active
